From ChEMBL document CHEMBL1144221, “Novel naphthoquinone and quinolinedione inhibitors of CDC25 phosphatase activity with antiproliferative properties” (Bioorg Med Chem, 2008)
Each block holds one molecule with its values, some of them ahead of it.

Columns and labels:
[1] = system: HeLa; assay: Cytotoxicity against human HeLa cells after 96 h by WST1 colorimetric assay
[2] = molecular target: T1, M-phase inducer phosphatase 2 (Homo sapiens, UniProt P30305); assay: Inhibition of human recombinant fused MBP-CDC25B3
T1 sequence (P30305 whole entry): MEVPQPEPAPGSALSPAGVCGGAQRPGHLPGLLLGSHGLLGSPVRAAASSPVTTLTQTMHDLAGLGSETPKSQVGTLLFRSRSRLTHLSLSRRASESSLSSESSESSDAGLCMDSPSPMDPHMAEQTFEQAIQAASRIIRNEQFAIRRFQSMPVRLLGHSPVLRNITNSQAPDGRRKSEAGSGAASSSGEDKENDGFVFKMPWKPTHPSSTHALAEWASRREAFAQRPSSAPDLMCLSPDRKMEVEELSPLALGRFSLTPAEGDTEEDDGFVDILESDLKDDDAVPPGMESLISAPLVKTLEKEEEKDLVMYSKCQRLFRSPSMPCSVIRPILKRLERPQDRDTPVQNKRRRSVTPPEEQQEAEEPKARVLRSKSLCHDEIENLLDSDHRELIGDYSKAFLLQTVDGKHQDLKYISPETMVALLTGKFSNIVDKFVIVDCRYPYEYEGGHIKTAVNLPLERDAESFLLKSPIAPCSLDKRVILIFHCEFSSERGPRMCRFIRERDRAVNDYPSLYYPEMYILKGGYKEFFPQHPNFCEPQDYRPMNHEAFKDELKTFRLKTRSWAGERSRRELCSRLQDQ

[3] = molecular target: T1, M-phase inducer phosphatase 2; assay: Inhibition of human recombinant CDC25B
[4] = system: HeLa; assay: Cell cycle arrest in asynchronous human HeLa cells assessed as accumulation at G0/G1 phase at 10 uM after 24 hrs by flow cytometry; format: functional
Summary of the method: (§1)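 Asynchronous HeLa cells grown 24 h, then treated 24 h at 10 or 50 µM. Cells were trypsinized, fixed in cold ethanol and permeabilized with 0.25% Triton X-100. They were stained with anti-H3P/Alexa 488 antibody, treated with RNase and stained with propidium iodide (10 µg/mL). Flow cytometry gave the percentage of cells in G0/G1, S and G2/M. Three independent runs; DMSO served as negative control.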

[5] = system: HeLa; assay: Cell cycle arrest in asynchronous human HeLa cells assessed as accumulation at G2/M phase at 10 uM after 24 hrs by flow cytometry; format: functional
Summary of the method: as §1

[6] = system: HeLa; assay: Cell cycle arrest in asynchronous human HeLa cells assessed as accumulation at S phase at 10 uM after 24 hrs by flow cytometry; format: functional
Summary of the method: as §1

[7] = system: HeLa; assay: Antiproliferative activity against human HeLa cells after 10 days by clonogenic assay; format: functional, cell-based; settings: 240 h
Summary of the method: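 HeLa cells seeded at 100 cells/well, grown 24 h at 37 °C in 5% CO₂, then given medium with inhibitor at increasing concentrations (up to 100 µM) for 10 days. Colonies were fixed in 10% formaldehyde, stained with crystal violet and counted to get plating efficiency. IC50 was taken from the dose-response curve.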

IC50 [2]: 5.3 µM
SMILES: O=C1C(Br)=C(Br)C(=O)c2ncccc21
IC50 [1]: 21.5 µM

IC50 [3]: 3.4 µM
SMILES: O=C(CSC1=C(SCC(=O)OCc2ccccc2)C(=O)c2ccccc2C1=O)OCc1ccccc1

SMILES: C[C@@]12CCCc3coc(c31)C(=O)c1cc3c(cc12)C(=O)C1=C(NCCS1(=O)=O)C3=O [ADOCIAQUINONE B]
IC50 [3]: 0.07 µM

IC50 [7]: 8.5 µM
SMILES: O=C1C(SCCO)=C(SCCO)C(=O)c2ccccc21
IC50 [1]: 10.8 µM | Activity [4]: 56% | Activity [5]: 19% | Activity [6]: 25%
